Measurements collected from several papers.
CDK1: Cyclin-dependent kinase 1 (CDK1, Homo sapiens, UniProt P06493)
SGK2: Serine/threonine-protein kinase Sgk2 (SGK2, Homo sapiens, UniProt Q9HBY8)
CDK9: Cyclin-dependent kinase 9 (CDK9, Homo sapiens, UniProt P50750)

Compound	target	assay	system	setting	measurement	value
CCN(CC)CCNC(=O)c1ccc(NCN2C(=O)NC(c3ccccc3)(c3ccccc3)C2=O)cc1	Mitogen-activated protein kinase 3 (MAPK3, Homo sapiens, UniProt P27361)	enzyme activity, inhibitor, ADP detection	–	10 µM	inhibition	43.6%
Cc1cc2c(C(N)=O)c(N)n(-c3c(C)ccc(O)c3C)c2nc1C	Proto-oncogene tyrosine-protein kinase Src (SRC, Homo sapiens, UniProt P12931)	enzyme activity, inhibitor, TR-FRET	–	1.524 nM	inhibition	20.4%
COc1ccc2oc(-c3ccc4nc(N)oc4c3)c/c(=N\c3ccccc3NC(=O)CCN)c2c1	5'-AMP-activated protein kinase catalytic subunit alpha-2 (PRKAA2, Homo sapiens, UniProt P54646)	binding	–	1 µM	remaining binding	103%
COc1cc(Br)cc(C2NC(=O)NC(C)=C2C(=O)OCc2ccccc2)c1O (stereo not shown)	Voltage-dependent T-type calcium channel subunit alpha-1H (CACNA1H, Homo sapiens, UniProt O95180)	ion current, inhibitor, patch clamp	HEK293	10 µM	inhibition	> 60%
CC(=O)ON=C1C=CC(=C(C#N)c2ccccc2)C=C1	Dual specificity protein kinase CLK1 (Clk1, Mus musculus, UniProt P22518)	enzyme activity, inhibitor, ADP detection	–	20 µM	activity vs control	99%
C[C@H]1CN(c2ccc(C3CCC(=O)NC3=O)cc2F)CCN1CC12CCC(NS(=O)(=O)c3ccc(Nc4ncc(C(F)(F)F)c(N5CCC[C@](C)(O)C5)n4)c(F)c3)(CC1)CO2 (stereo partly shown)	CDK1	protein level, degrader, western blot	TOV21G	–	Dmax	32%
C#Cc1cc(-c2cc(Nc3nc(N[C@@H](C)c4ccc(F)cn4)ncc3Cl)n[nH]2)ccc1C=O	SGK2	enzyme activity, inhibitor	–	0.2 µM	inhibition	4.48%
C1=C/COCc2cc(ccc2OCCN2CCCC2)Nc2nccc(n2)-c2cccc(c2)COC/1	Dual specificity mitogen-activated protein kinase kinase 7 (MAP2K7, Homo sapiens, UniProt O14733)	cell-free assay	–	0.1 µM	remaining signal	73%
CCCCC(=O)Nc1ccc(-c2ccc3ncn(CCC)c(=O)c3c2)cn1	SGK2	binding, competition with immobilised ligand	–	0.5 µM	remaining binding	100%
CC(C)(C)c1cnc(CSc2cnc(NC(=O)C3CCN(C(=O)CCCCCCCCCCN4Cc5cc6c(cc5C4)C(=O)N(C4CCC(=O)NC4=O)C6=O)CC3)s2)o1 (stereo not shown)	CDK9	protein level, degrader, western blot	TC-71	25 nM	inhibition	89.1%
NC/C(=C\F)COc1cccc(Cn2c(=S)[nH]c(=O)c3[nH]cnc32)c1	Myeloperoxidase (Mus musculus, UniProt P11247)	enzyme activity, inhibitor	–	10 µM	remaining activity	-4.18%
C[C@]1(O)CCCN(c2nc(Nc3ccc(S(=O)(=O)N[C@@H]4CCN(CC5CCN(c6ccc(C7CCC(=O)NC7=O)cc6F)CC5)C[C@H]4F)cc3F)ncc2C(F)(F)F)C1 (stereo partly shown)	CDK1	protein level, degrader, western blot	TOV21G	–	Dmax	26%
CC(C)(C)c1cnc(CSc2cnc(NC(=O)C3CCN(C(=O)CCCCCN4Cc5cc6c(cc5C4)C(=O)N(C4CCC(=O)NC4=O)C6=O)CC3)s2)o1 (stereo not shown)	CDK9	protein level, degrader, western blot	TC-71	25 nM	inhibition	93.4%
